# Assay results published in ChEMBL document CHEMBL1687732, “Prevention of death in bacterium-infected mice by a synthetic antimicrobial peptide, L5, through activation of host immunity” (2009).
# Calls of active or inactive are those of the source. The calls are words filed in the database; no cut-off is given here. Non-standard residues stand in square brackets, D forms with d. Residues, ends and D or L forms follow the SMILES beside them.
# Legend:
# Staphylococcus aureus [1] = experiment: Antibacterial activity against Staphylococcus aureus Smith infected in ICR mouse assessed as survival rate at 12.5 ug, ip pretreated for 7 hrs before infection using 2 X 10^6 CFU inoculum measured on day 5 after bacterial infection; format: functional
# Summary of the method: (§1)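 Five-week-old female ICR mice got peptide intraperitoneally in 500 μl Dulbecco's PBS with 2% DMSO; vehicle controls got PBS/2% DMSO. The minimum lethal bacterial dose was given intraperitoneally at set intervals: S. aureus Smith 2 × 10⁶, E. faecalis SR1004 1.7 × 10⁸, E. coli EC14 2.3 × 10⁴ CFU/mouse. Survival was scored on day 5 (4 or 8 mice/group; Fisher's exact test).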
# Staphylococcus aureus [2] = experiment: Antibacterial activity against Staphylococcus aureus Smith infected in ICR mouse assessed as survival rate at 25 ug, ip pretreated for 7 hrs before infection using 2 X 10^6 CFU inoculum measured on day 5 after bacterial infection; format: functional; summary of the method: as §1
# Escherichia coli [3] = experiment: Antibacterial activity against Escherichia coli EC14 infected in ICR mouse assessed as survival rate at 100 ug, ip pretreated for 7 hrs before infection using 2.3 X 10^4 CFU inoculum measured on day 5 after bacterial infection; format: functional; summary of the method: as §1
# Escherichia coli [4] = experiment: Antibacterial activity against Escherichia coli EC14 by broth microdilution method; format: functional
# Summary of the method: (§2)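 MIC was determined by broth microdilution following NCCLS recommendations.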
# Enterococcus faecalis [5] = experiment: Antibacterial activity against Enterococcus faecalis SR1004 infected in ICR mouse assessed as survival rate at 100 ug, ip pretreated for 7 hrs before infection using 1.7 X 10^8 inoculum measured on day 5 after bacterial infection; format: functional; summary of the method: as §1
# Staphylococcus aureus [6] = experiment: Antibacterial activity against Staphylococcus aureus Smith infected in ICR mouse assessed as survival rate at 50 ug, ip pretreated for 24 hrs before infection using 2 X 10^6 CFU inoculum measured on day 5 after bacterial infection; format: functional; summary of the method: as §1
# Staphylococcus aureus [7] = experiment: Antibacterial activity against Staphylococcus aureus Smith infected in ICR mouse assessed as survival rate at 50 ug, ip treated 0.5 hrs after infection using 2 X 10^6 CFU inoculum measured on day 5 after bacterial infection; format: functional; summary of the method: as §1
# Staphylococcus aureus [8] = experiment: Antibacterial activity against Staphylococcus aureus Smith infected in ICR mouse assessed as survival rate at 50 ug, ip treated at the time of infection using 2 X 10^6 CFU inoculum measured on day 5 after bacterial infection; format: functional; summary of the method: as §1
# Escherichia coli [9] = experiment: Antibacterial activity against Escherichia coli EC14 infected in ICR mouse assessed as survival rate at 100 ug, ip pretreated for 7 hrs before infection using 2.5 X 10^3 CFU inoculum measured on day 5; format: functional
# Staphylococcus aureus [10] = experiment: Antibacterial activity against Staphylococcus aureus Smith infected in ICR mouse assessed as survival rate at 100 ug, ip pretreated for 7 hrs before infection using 2 X 10^6 CFU inoculum measured on day 5 after bacterial infection; format: functional; summary of the method: as §1
# Staphylococcus aureus [11] = experiment: Antibacterial activity against Staphylococcus aureus Smith infected in ICR mouse assessed as survival rate at 100 ug, ip pretreated for 7 hrs before infection using 3 X 10^6 CFU inoculum measured on day 5; format: functional
# Staphylococcus aureus [12] = experiment: Antibacterial activity against Staphylococcus aureus Smith infected in ICR mouse assessed as survival rate at 50 ug, ip pretreated for 3 hrs before infection using 2 X 10^6 CFU inoculum measured on day 5 after bacterial infection; format: functional; summary of the method: as §1
# Staphylococcus aureus [13] = experiment: Antibacterial activity against Staphylococcus aureus Smith infected in ICR mouse assessed as survival rate at 100 ug, ip pretreated for 7 hrs before infection using 3 X 10^7 CFU inoculum measured on day 5; format: functional
# Escherichia coli [14] = experiment: Antibacterial activity against Escherichia coli EC14 infected in ICR mouse assessed as survival rate at 100 ug, ip pretreated for 7 hrs before infection using 2.5 X 10^4 CFU inoculum measured on day 5; format: functional
# Staphylococcus aureus [15] = experiment: Antibacterial activity against Staphylococcus aureus Smith by broth microdilution method; format: functional; summary of the method: as §2
# Staphylococcus aureus [16] = experiment: Antibacterial activity against Staphylococcus aureus Smith infected in ICR mouse assessed as survival rate at 50 ug, ip pretreated for 7 hrs before infection using 2 X 10^6 CFU inoculum measured on day 5 after bacterial infection; format: functional; summary of the method: as §1
# Enterococcus faecalis [17] = experiment: Antibacterial activity against Enterococcus faecalis SR1004 by broth microdilution method; format: functional; summary of the method: as §2
# Staphylococcus aureus [18] = experiment: Antibacterial activity against Staphylococcus aureus Smith infected in ICR mouse assessed as survival rate at 50 ug, ip pretreated for 1 hr before infection using 2 X 10^6 CFU inoculum measured on day 5 after bacterial infection; format: functional; summary of the method: as §1
# Staphylococcus aureus [19] = experiment: Antibacterial activity against Staphylococcus aureus Smith infected in ICR mouse assessed as survival rate at 3.13 ug, ip pretreated for 7 hrs before infection using 2 X 10^6 CFU inoculum measured on day 5 after bacterial infection; format: functional; summary of the method: as §1
# Mus musculus [20] = experiment: Induction of ROS generation in intraperitoneally dosed ICR mouse abdominal cavity neutrophils after 7 hrs by lucigenin-dependent chemiluminescence method; format: functional, organism-based
# Summary of the method: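 Peptide was injected intraperitoneally. After 7 h, peritoneal cells were collected by lavage with 5 ml cold saline, washed, and suspended at 2 × 10⁵ cells/ml in HEPES-buffered Hank's solution, pH 7.4. After 5 min at 37°C, lucigenin was added to 0.1 mM final. Chemiluminescence was read at 37°C in relative light units. The experiment was repeated and representative data shown.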
# Mus musculus [21] = experiment: Induction of neutrophil recruitment in intraperitoneally dosed ICR mouse abdominal cavity assessed as neutrophil level after 7 hrs using hematoxylin and eosin staining by microscopy; format: functional
# Summary of the method: (§3)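 Peptide was injected intraperitoneally. After 7 h, the peritoneal cavity was lavaged with 5 ml cold sterile saline. Cells were washed, resuspended at 1 × 10⁶/ml in heat-inactivated FCS, cytocentrifuged, and stained with Diff-Quick. Total cells and neutrophils were counted by microscopy, and neutrophil percentage was averaged over five fields ± SD. Comparison used an unpaired t test after arcsine transformation.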
# [22] = tested on: Peritoneal macrophage cell; experiment: Induction of Mig/CXCL9 mRNA expression in TGC-elicited ICR mouse peritoneal macrophage at 25 ug/ml after 7.5 hrs by RT-PCR; format: functional, cell-based
# Summary of the method: (§4)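 Mouse peritoneal macrophages were elicited with 3 ml of 3% thioglycolate medium given intraperitoneally and collected 4 days later by lavage with cold PBS. Cells were seeded at 1 × 10⁶/ml in RPMI-1640 with 10% heat-inactivated FCS and allowed to adhere for 2 h at 37°C; nonadherent cells were then rinsed off. Cells were exposed to peptide at 25 μg/ml for 2.5, 5 or 7.5 h, with LPS at 100 ng/ml for 24 h as positive control. RT-PCR used 400 ng total RNA and 25–35 cycles, with ethidium bromide agarose gels and G3PDH primers; n = 3.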
# Mus musculus [23] = experiment: Induction of neutrophil recruitment in intraperitoneally dosed ICR mouse abdominal cavity assessed as accumulation of neutrophils after 7 hrs using hematoxylin and eosin staining by microscopy; format: functional, organism-based; summary of the method: as §3
# Mus musculus [24] = species on record: Mus musculus; experiment: Induction of Mig/CXCL9 mRNA expression in TGC-elicited ICR mouse peritoneal macrophage at 25 ug/ml after 5 hrs by RT-PCR; format: functional; summary of the method: as §4
# Staphylococcus aureus [25] = experiment: Antibacterial activity against Staphylococcus aureus Cowan I infected in intraperitoneally dosed ICR mouse assessed as bacterial kill in abdomen pretreated for 7 hrs before infection using 4 X 10^5 CFU inoculum; format: functional
# Summary of the method: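 Peptide solution (500 μl) was injected ip. After 7 h, S. aureus Cowan I (4 × 10⁵ CFU/mouse) was introduced into the abdominal cavity for 15 min. The peritoneum was lavaged with 5 ml cold sterile saline, serially diluted in PBS and plated on LB agar for 18 h. Colonies were counted against saline-control mice (unpaired Student's t test).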
# [26] = tested on: Peritoneal macrophage cell; experiment: Induction of Mig/CXCL9 mRNA expression in TGC-elicited ICR mouse peritoneal macrophage at 25 ug/ml after 2.5 to 5 hrs by RT-PCR; format: functional, cell-based; summary of the method: as §4
compound,measurement,setting,value
CC(C)C[C@@H](NC(=O)[C@H](N)CCCCN)C(=O)N[C@H](CCCCN)C(=O)N[C@H](CC(C)C)C(=O)N[C@H](CC(C)C)C(=O)N[C@H](CC(C)C)C(=O)N[C@H](CC(C)C)C(=O)N[C@H](CC(C)C)C(=O)N[C@H](CCCCN)C(=O)N[C@H](CC(C)C)C(=O)N[C@H](CCCCN)C(N)=O (H-[dK][dL][dK][dL][dL][dL][dL][dL][dK][dL][dK]-NH2),Survival,Staphylococcus aureus [1],0%
same,Survival,Staphylococcus aureus [2],75%
same,Survival,Escherichia coli [3],75%
same,MIC,Escherichia coli [4],> 625 mg/L
same,Survival,Enterococcus faecalis [5],100%
same,Survival,Staphylococcus aureus [6],0%
same,Survival,Staphylococcus aureus [7],0%
same,Survival,Staphylococcus aureus [8],0%
same,Activity,Escherichia coli [9],100%
same,Survival,Staphylococcus aureus [10],100%
same,Activity,Staphylococcus aureus [11],50%
same,Survival,Staphylococcus aureus [12],62.5%
same,Activity,Staphylococcus aureus [13],25%
same,Activity,Escherichia coli [14],100%
same,MIC,Staphylococcus aureus [15],> 625 mg/L
same,Survival,Staphylococcus aureus [16],87.5%
same,MIC,Enterococcus faecalis [17],> 625 mg/L
same,Survival,Staphylococcus aureus [18],25%
same,Survival,Staphylococcus aureus [19],0%
H-KLKLLLKLK-NH2,Activity,Mus musculus [20],inactive
same,Survival,Staphylococcus aureus [10],0%
H-KLKLLLLLKLK-NH2,Activity,Mus musculus [21],40%
same,Activity,[22],inactive
same,Survival,Escherichia coli [3],25%
same,MIC,Escherichia coli [4],> 625 mg/L
same,Survival,Enterococcus faecalis [5],75%
same,Activity,Mus musculus [23],Active
same,Activity,Mus musculus [24],Active
same,Activity,Mus musculus [20],Active
same,Survival,Staphylococcus aureus [10],75%
same,Activity,Staphylococcus aureus [25],75%
same,MIC,Staphylococcus aureus [15],> 625 mg/L
same,Activity,[26],Active
same,MIC,Enterococcus faecalis [17],> 625 mg/L
